Experimental data taken from ChEMBL document CHEMBL1159370, “A novel NO-production-inhibiting triterpene and cytotoxicity of known alkaloids from Euonymus laxiflorus” (J Nat Prod, 2003).
Converted amounts (≈) assume the structure as drawn.

What was measured:
KB = assay: Cytotoxicity against human KB cells; type: functional; conditions: read-out: ED50 (the source's name)
COLO 205 = assay: Cytotoxicity against human COLO205 cells; type: functional; conditions: read-out: ED50 (the source's name)
RAW264.7 [1] = assay: Inhibition of LPS/IFN-gamma-induced nitrite accumulation in mouse RAW264.7 cells at 0.2 mg/ml by Griess reagent assay; type: functional
Method in brief: (§1)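 RAW 264.7 cells were grown in DMEM with 10% heat-inactivated FCS at 37 °C under 5% CO2. Compound (DMSO vehicle, 0.02–0.5%) was added together with LPS (1 µg/mL) plus IFN-γ (50 U/mL) for 24 h. Medium nitrite was measured with Griess reagent (1% sulfanilamide, 0.1% naphthylenediamine, 5% phosphoric acid) at OD550 against sodium nitrite standards. Data are mean ± SEM of six experiments, each in triplicate.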

RAW264.7 [2] = assay: Inhibition of LPS/IFN-gamma-induced nitrite accumulation in mouse RAW264.7 cells by Griess reagent assay; type: functional, cell-based; method in brief: as §1
[3] = Cytotoxicity against mouse RAW264.7 cells assessed as cell viability by MTT reduction assay; type: cell-based; conditions: read-out: Activity
Method in brief: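 Viability was read by MTT reduction in RAW 264.7 macrophages exposed for 24 h at 37 °C to LPS (1 µg/mL) plus IFN-γ (50 U/mL) with the compound. Results are expressed relative to unstimulated basal control cells. Data are mean ± SEM of six experiments, each in triplicate.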

IC50 (RAW264.7 [2]) | SMILES | EC50 (KB) | EC50 (COLO 205) | inhibition at 200 µg/mL (RAW264.7 [1]) | viability [3]
 | CC1(C)C(O)CC[C@]2(C)[C@H]3CC=C4[C@@H]5C[C@@]6(C)CC(OC6=O)[C@]5(C)CC[C@@]4(C)[C@]3(C)CC[C@@H]12 (some centres undefined) | > 20 µg/mL | > 20 µg/mL |  | 
 | CC1(C)CC[C@]2(C)CC[C@]3(C)C(=CC(=O)[C@@H]4[C@@]5(C)CCC(=O)C(C)(C)[C@@H]5CC[C@]43C)[C@@H]2C1 | > 20 µg/mL | > 20 µg/mL |  | 
 | CC(=O)OC[C@]12[C@H](OC(C)=O)[C@H](OC(C)=O)[C@@H]3[C@@H](OC(=O)c4ccccc4)[C@@]14O[C@@]3(C)COC(=O)c1cccnc1C(C)C(C)C(=O)O[C@@H]([C@H](OC(C)=O)[C@@H]2OC(=O)c1ccccc1)[C@]4(C)O (some centres undefined) | > 20 µg/mL | > 20 µg/mL |  | 
 | CC(=O)OC[C@]12[C@H](O)[C@@H](OC(C)=O)[C@@H]3[C@@H](OC(C)=O)[C@@]14O[C@@]3(C)COC(=O)c1cccnc1[C@@H](C)[C@H](C)C(=O)O[C@@H]([C@H](OC(=O)c1ccc(=O)n(C)c1)[C@@H]2O)[C@]4(C)O [EMARGINATINE E] | 1.7 µg/mL (≈ 2.09 µM) | 4.1 µg/mL (≈ 5.03 µM) |  | 
 | CC(=O)OC[C@]12[C@H](OC(C)=O)[C@H](OC(C)=O)[C@@H]3[C@@H](OC(=O)c4ccccc4)[C@@]14O[C@@]3(C)COC(=O)c1cccnc1[C@@H](C)[C@H](C)C(=O)O[C@@H]([C@H](O)[C@@H]2OC(=O)c1ccccc1)[C@]4(C)O [EUOJAPONINE C] | > 20 µg/mL | > 20 µg/mL |  | 
120 µg/mL (≈ 264 µM) | CO[C@H]1CC[C@]2(C)[C@H]3C(=O)C[C@@H]4C5=CC(C)(C)CC[C@]5(C)CC[C@@]4(C)[C@]3(C)CC[C@H]2C1(C)C [LAXIFOLONE A] |  |  | > 80% | > 95%
 | CC(=O)OC[C@]12[C@H](OC(C)=O)[C@H](OC(C)=O)[C@@H]3[C@@H](OC(C)=O)[C@@]14O[C@@]3(C)COC(=O)c1cccnc1C(C)C(C)C(=O)O[C@@H]([C@H](OC(C)=O)[C@@H]2OC(=O)c1ccccc1)[C@]4(C)O (some centres undefined) [MAYTEINE] | > 20 µg/mL | > 20 µg/mL |  | 
 | CC1(C)[C@@H](O)CC[C@]2(C)[C@H]3CC=C4[C@@H]5C[C@](C)(C(=O)O)C[C@H](O)[C@]5(C)CC[C@@]4(C)[C@]3(C)CC[C@@H]12 [MAYTENFOLIC ACID] | > 20 µg/mL | > 20 µg/mL |  | 
 | C[C@H]1C(=O)CC[C@@H]2[C@]1(C)CC(=O)[C@H]1[C@@]2(C)CC[C@@]2(C)[C@@H]3CC(C)(C)CC[C@]3(C)CC[C@]12C [PUTRANJIVADIONE] | > 20 µg/mL | > 20 µg/mL |  | 
